Experimental data as given in ChEMBL document CHEMBL2331336, “Discovery and structure-activity relationship of 1,3-cyclohexyl amide derivatives as novel mGluR5 negative allosteric modulators” (Bioorg Med Chem Lett, 2013).
Values after ≈ are worked out from the molar mass of the structure shown.

Legend:
[1] = target: T1, Metabotropic glutamate receptor 5 (Homo sapiens, UniProt P41594); assay: Displacement of [3H]-ABP688 from human mGluR5 expressed in HEK293 cells after 60 mins by scintillation counting; type: cell-based
T1 sequence (P41594 whole entry): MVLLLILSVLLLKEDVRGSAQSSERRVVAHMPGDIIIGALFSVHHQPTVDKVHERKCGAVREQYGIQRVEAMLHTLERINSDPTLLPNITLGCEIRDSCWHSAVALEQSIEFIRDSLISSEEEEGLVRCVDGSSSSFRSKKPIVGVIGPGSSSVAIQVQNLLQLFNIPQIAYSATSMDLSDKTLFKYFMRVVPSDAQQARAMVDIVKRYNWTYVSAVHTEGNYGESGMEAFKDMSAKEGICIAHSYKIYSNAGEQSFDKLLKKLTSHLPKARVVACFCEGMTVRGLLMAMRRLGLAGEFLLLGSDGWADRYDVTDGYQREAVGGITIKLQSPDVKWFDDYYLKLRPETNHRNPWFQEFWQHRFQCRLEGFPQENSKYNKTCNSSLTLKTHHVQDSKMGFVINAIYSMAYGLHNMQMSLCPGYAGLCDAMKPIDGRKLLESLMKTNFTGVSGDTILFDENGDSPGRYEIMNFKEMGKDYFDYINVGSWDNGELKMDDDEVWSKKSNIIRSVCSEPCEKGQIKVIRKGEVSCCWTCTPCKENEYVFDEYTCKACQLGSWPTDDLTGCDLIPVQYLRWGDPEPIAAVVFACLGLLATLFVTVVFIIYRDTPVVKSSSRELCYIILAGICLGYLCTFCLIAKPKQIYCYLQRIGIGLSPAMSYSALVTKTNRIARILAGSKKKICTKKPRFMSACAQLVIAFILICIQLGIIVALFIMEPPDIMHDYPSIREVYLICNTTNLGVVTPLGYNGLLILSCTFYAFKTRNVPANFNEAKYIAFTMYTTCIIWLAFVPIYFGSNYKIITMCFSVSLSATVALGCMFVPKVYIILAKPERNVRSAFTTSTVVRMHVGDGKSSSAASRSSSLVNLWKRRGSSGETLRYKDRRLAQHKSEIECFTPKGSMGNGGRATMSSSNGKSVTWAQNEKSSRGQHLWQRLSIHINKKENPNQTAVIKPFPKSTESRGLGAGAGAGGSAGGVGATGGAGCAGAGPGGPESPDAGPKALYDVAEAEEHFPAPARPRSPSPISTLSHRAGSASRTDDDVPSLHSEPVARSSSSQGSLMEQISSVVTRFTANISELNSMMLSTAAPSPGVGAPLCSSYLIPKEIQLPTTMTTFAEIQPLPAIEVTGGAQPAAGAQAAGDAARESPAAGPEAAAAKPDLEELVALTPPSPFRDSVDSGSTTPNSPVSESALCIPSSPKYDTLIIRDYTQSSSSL

[2] = target: T1, Metabotropic glutamate receptor 5; assay: Antagonist activity at human mGluR5 expressed in HEK293 cells assessed as inhibition of Ca2+ mobilization by FLIPR assay; type: functional, cell-based
[3] = Kinetic solubility of the compound in potassium phosphate buffer after 4 hrs; type: physicochemical; settings: read-out: Kinetic_solubility
In short: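 Kinetic solubility: compound from 10 mM DMSO stock diluted into 25 mM potassium phosphate buffer and shaken 4 h. Supernatant analyzed by UPLC with PDA detection at 254 nm.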

Liver microsomes [4] = assay: Intrinsic clearance in rat liver microsomes; type: ADME, Microsome
[5] = Plasma protein binding in human; type: ADME, cell-free; settings: read-out: PPB (converted)
Liver = assay: Intrinsic clearance in mouse liver microsomes; type: ADME, Microsome
Liver microsomes [6] = assay: Intrinsic clearance in human liver microsomes; type: ADME, Microsome; set-up: unit not given here
[7] = target: T2, Metabotropic glutamate receptor 1 (Rattus norvegicus, UniProt P23385); assay: Agonist activity at rat mGluR1 expressed in HEK293 cells assessed as Ca2+ mobilization by FLIPR assay; type: functional, cell-based
T2 sequence (P23385 whole entry): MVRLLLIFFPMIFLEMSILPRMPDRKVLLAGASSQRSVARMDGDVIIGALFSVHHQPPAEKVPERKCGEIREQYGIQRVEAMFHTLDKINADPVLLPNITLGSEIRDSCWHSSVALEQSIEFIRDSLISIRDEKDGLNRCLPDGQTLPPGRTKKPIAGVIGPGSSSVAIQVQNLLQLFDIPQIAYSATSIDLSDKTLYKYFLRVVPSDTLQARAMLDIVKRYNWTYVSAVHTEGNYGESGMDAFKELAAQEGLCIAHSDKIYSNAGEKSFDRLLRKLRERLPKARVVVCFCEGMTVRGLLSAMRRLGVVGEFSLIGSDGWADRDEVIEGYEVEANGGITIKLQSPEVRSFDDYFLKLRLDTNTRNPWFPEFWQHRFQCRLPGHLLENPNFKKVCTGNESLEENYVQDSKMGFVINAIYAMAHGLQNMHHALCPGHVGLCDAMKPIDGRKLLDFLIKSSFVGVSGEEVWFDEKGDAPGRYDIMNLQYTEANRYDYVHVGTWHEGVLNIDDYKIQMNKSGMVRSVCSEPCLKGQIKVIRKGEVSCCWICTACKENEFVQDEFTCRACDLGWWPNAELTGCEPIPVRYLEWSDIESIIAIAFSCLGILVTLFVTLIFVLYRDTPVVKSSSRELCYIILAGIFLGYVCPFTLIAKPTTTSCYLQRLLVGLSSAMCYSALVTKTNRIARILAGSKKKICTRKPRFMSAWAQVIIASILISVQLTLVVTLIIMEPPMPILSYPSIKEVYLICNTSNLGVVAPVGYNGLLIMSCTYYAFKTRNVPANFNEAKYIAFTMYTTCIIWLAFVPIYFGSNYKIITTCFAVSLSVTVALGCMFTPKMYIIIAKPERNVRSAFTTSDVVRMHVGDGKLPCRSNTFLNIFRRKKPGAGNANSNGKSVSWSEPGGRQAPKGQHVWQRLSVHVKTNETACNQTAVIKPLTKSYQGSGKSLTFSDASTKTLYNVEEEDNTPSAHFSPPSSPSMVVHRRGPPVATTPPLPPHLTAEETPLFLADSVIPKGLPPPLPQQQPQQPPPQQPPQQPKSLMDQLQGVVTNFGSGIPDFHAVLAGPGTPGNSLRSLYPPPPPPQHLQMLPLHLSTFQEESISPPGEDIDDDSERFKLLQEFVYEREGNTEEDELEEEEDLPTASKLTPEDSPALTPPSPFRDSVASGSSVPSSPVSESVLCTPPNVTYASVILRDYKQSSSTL
In short: (§1)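 Rat mGluR1 stably in HEK293 cells (1.5% calf serum medium), seeded 24 h earlier, Fluo-4 loaded 1 h at 37 °C in HBSS/HEPES pH 7.4 with probenecid. Curves fitted with Hill equation.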

[8] = target: T2, Metabotropic glutamate receptor 1; assay: Antagonist activity at rat mGluR1 expressed in HEK293 cells assessed as inhibition of Ca2+ mobilization by FLIPR assay; type: functional, cell-based; in short: as §1
[9] = Partition co-efficient, log D at pH 7.4 of the compound by shake flask method; type: physicochemical; settings: buffer

Row | SMILES | IC50 [2] [nM] | further results
1 | O=C(N[C@H]1CCC[C@H](NC(=O)c2ccccc2F)C1)c1cccc(Cl)c1 (relative stereo) | 175 | Ki [1]: 760 nM
2 | Cc1cccc(C(=O)N[C@H]2CCC[C@H](NC(=O)c3ccccn3)C2)c1 (relative stereo) | 1000 | 
3 | O=C(NC1CCCC2(CN=C(c3cccc(Cl)c3)O2)C1)c1ccncc1 (mixture of isomers) | > 10000 | 
4 | O=C(N[C@H]1CCC[C@H](NC(=O)c2cccc(Cl)c2)C1)c1cccnc1 (relative stereo) | 612 | 
5 | Cc1ccnc(C(=O)N[C@H]2CCC[C@H](NC(=O)c3cccc(Cl)c3)C2)c1 (relative stereo) | 3400 | 
6 | N#Cc1cccc(C(=O)N[C@@H]2CCC[C@@H](NC(=O)c3ccccn3)C2)c1 | 231 | solubility kinetic at 4 h [3]: 240 µM (≈ 83.6 µg/mL); Intrinsic clearance (Liver microsomes [4]): 8.3 mL/min; fraction unbound [5]: 0.157; Intrinsic clearance (Liver): 1.8 mL/min; Intrinsic clearance (Liver microsomes [6]): 0.5; EC50 [7]: > 10000 nM; IC50 [8]: > 10000 nM; Ki [1]: 1270 nM
7 | Cc1cccnc1C(=O)N[C@H]1CCC[C@H](NC(=O)c2cccc(Cl)c2)C1 (relative stereo) | 7840 | 
8 | O=C(NC1CCCC(NC(=O)c2cccc(Cl)c2)C1)c1cccc(F)c1 (racemic) | 86 | Ki [1]: 320 nM
9 | Cc1cccc(C(=O)N[C@H]2CCC[C@@]3(CN=C(c4cccc(Cl)c4)O3)C2)n1 (relative stereo) | 1510 | 
10 | N#Cc1cccc(C(=O)N[C@@H]2CCC[C@H](NC(=O)c3ccccn3)C2)c1 (relative stereo) | > 10000 | 
11 | COc1cccc(C(=O)NC2CCCC(NC(=O)c3ccccn3)C2)c1 (mixture of isomers) | > 10000 | 
12 | O=C(N[C@H]1CCC[C@H](NC(=O)c2cccc(Cl)c2)C1)c1ccc(F)cc1 (relative stereo) | 194 | Ki [1]: 492 nM
13 | CN(C)c1cccc(C(=O)N[C@H]2CCC[C@H](NC(=O)c3cccc(Cl)c3)C2)c1 (relative stereo) | > 10000 | 
14 | N#Cc1cccc(C(=O)N[C@@H]2CCC[C@@H](C(=O)Nc3ccccn3)C2)c1 | > 10000 | 
15 | O=C(N[C@@H]1CCC[C@@]2(CN=C(c3cccc(Cl)c3)O2)C1)c1ccccn1 | 2910 | 
16 | O=C(N[C@H]1CCC[C@H](C(=O)Nc2cccc(Cl)c2)C1)c1ccccn1 | 468 | 
17 | O=C(N[C@H]1CCC[C@H](NC(=O)c2cccc(F)c2)C1)c1cccc(F)c1 | 593 | 
18 | O=C(N[C@@H]1CCC[C@@H](C(=O)Nc2ccccn2)C1)c1cccc(Cl)c1 | 5000 | 
19 | O=C(NC1CCCC(NC(=O)c2ccccn2)C1)c1cccc(Cl)c1 (racemic) | 314 | 
20 | N#Cc1cccc(C(=O)N[C@H]2CCC[C@H](NC(=O)c3ccccn3)C2)c1 | > 10000 | 
21 | Cc1cccc(C(=O)N[C@@H]2CCC[C@@]3(CN=C(c4cccc(Cl)c4)O3)C2)n1 (relative stereo) | 72 | 
22 | O=C(N[C@H]1CCC[C@H](NC(=O)c2cccc(Cl)c2)C1)c1ccncc1 (relative stereo) | 300 | Ki [1]: 445 nM
23 | CN(C)c1ccc(C(=O)N[C@H]2CCC[C@H](NC(=O)c3cccc(Cl)c3)C2)cc1 | 473 | 
24 | O=C(N[C@@H]1CCC[C@@H](NC(=O)c2cccc(Cl)c2)C1)c1cccc(F)c1 | 59 | logD [9]: > 5; solubility kinetic at 4 h [3]: 5.4 µM (≈ 2.02 µg/mL); Intrinsic clearance (Liver microsomes [4]): 9.4 mL/min; fraction unbound [5]: 0.039; Intrinsic clearance (Liver microsomes [6]): 0.8; EC50 [7]: > 10000 nM; IC50 [8]: 2100 nM; Ki [1]: 211 nM

More lines, main results first:

Row | IC50 [2] [nM] | SMILES | further results
25 | 290 | Cc1cccc(C(=O)N[C@H]2CCC[C@H](NC(=O)c3cccc(Cl)c3)C2)n1 (racemic) | Ki [1]: 582 nM
26 | > 10000 | CN(C(=O)c1cccc(Cl)c1)C1CCCC(N(C)C(=O)c2cccc(Cl)c2)C1 (stereo unspecified) | 
27 | 9600 | O=C(N[C@H]1CCC[C@H](NC(=O)c2cccc(Cl)c2)C1)c1cccc(F)c1 | 
28 | 425 | O=C(N[C@H]1CCC[C@H](NC(=O)c2ncccn2)C1)c1cccc(Cl)c1 (relative stereo) | Ki [1]: 3790 nM
29 | 1150 | O=C(N[C@H]1CCC[C@H](NC(=O)c2ccccn2)C1)c1ccccn1 | 
30 | > 10000 | O=C(Cc1ccccn1)N[C@H]1CCC[C@H](NC(=O)c2cccc(Cl)c2)C1 (relative stereo) | 
31 | 647 | O=C(NC1CCCC2(CN=C(c3cccc(Cl)c3)O2)C1)c1ccccn1 (mixture of isomers) | Ki [1]: 30 nM
32 | 266 | COc1ccc(C(=O)N[C@H]2CCC[C@H](NC(=O)c3cccc(Cl)c3)C2)cc1 (relative stereo) | Ki [1]: 674 nM
33 | 531 | N#Cc1cccc(C(=O)NC2CCCC(NC(=O)c3ccccn3)C2)c1 (racemic) | Ki [1]: 1540 nM
34 | 139 | O=C(NC1CCCC(NC(=O)c2cccc(Cl)c2)C1)c1cccc(Cl)c1 (mixture of isomers) | 
35 | 857 | O=C(N[C@H]1CCC[C@H](NC(=O)C2CCCCC2)C1)c1cccc(Cl)c1 (relative stereo) | 
36 | 228 | O=C(N[C@H]1CCC[C@H](NC(=O)c2cccc(Cl)c2)C1)c1ccccc1 (relative stereo) | Ki [1]: 672 nM
37 | > 10000 | O=C(N[C@H]1CCC[C@H](NC(=O)c2ccccn2)C1)c1cccc(Cl)c1 | 
38 | 1370 | O=C(N[C@H]1CCC[C@H](NC(=O)c2cnccn2)C1)c1cccc(Cl)c1 (relative stereo) | 
39 | 789 | COc1cccc(C(=O)N[C@H]2CCC[C@H](NC(=O)c3cccc(Cl)c3)C2)c1 (relative stereo) | 
40 | 1510 | O=C(N[C@@H]1CCC[C@H](NC(=O)c2ccccn2)C1)c1cccc(Cl)c1 (relative stereo) | 
41 | 671 | N#Cc1cccnc1C(=O)NC1CCCC(NC(=O)c2cccc(Cl)c2)C1 (mixture of isomers) | Ki [1]: 1250 nM
42 | > 10000 | O=C(NC1CCCC2(CN=C(c3cccc(Cl)c3)O2)C1)c1cccnc1 (mixture of isomers) | 
43 | > 10000 | CN(C(=O)c1cccc(Cl)c1)C1CCCC(NC(=O)c2cccc(Cl)c2)C1 (stereo unspecified) | 
44 | 5230 | Cc1cccc(C(=O)N[C@@H]2CCC[C@@]3(CN=C(c4cccc(Cl)c4)O3)C2)n1 | 
